Experimental data published in ChEMBL document CHEMBL1149642, “Molecular design of anti-MRSA agents based on the anacardic acid scaffold” (2007).
≈ marks a conversion by molar mass, not a printed value. Calls of active or inactive are those of the source. The rule behind the calls is not given here.

Legend:
[1] = test system: Staphylococcus aureus; experiment: Antibacterial activity against methicillin-resistant Staphylococcus aureus ATCC 33592 by broth dilution method; format: functional
Outline: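 Two-fold serial broth dilution in NYG broth (0.8% nutrient broth, 0.5% yeast extract, 0.1% glucose). Compound dilutions made in DMF and added 1:100 to broth. Inoculum was an overnight culture added at 1:100. Incubated at 37 °C for 48 h. MIC taken as the lowest concentration with no visible growth. Top concentration tested was 200 (solubility limit).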

[2] = test system: Escherichia coli; experiment: Antibacterial activity against Escherichia coli ATCC 9637; format: functional, organism-based
Outline: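 Two-fold serial broth dilution in NYG broth (0.8% nutrient broth, 0.5% yeast extract, 0.1% glucose); compound dilutions in DMF, 30 µL added to 3 mL broth, inoculated with 30 µL overnight culture; 37 °C, 48 h; MIC = lowest concentration with no visible growth; top concentration 200 µg/mL (solubility-limited).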

SMILES	MIC [1]	Activity [2]	Activity [1]
CCCCCC/C=C/CCCCCCCc1cccc(O)c1C(=O)O	6.25 µg/mL (≈ 18 µM)	inactive	
CCCCCCCCCOC(=O)c1ccccc1O			inactive
C=CC/C=C\C/C=C\CCCCCCCc1cccc(O)c1C(=O)OC	> 800 µg/mL	inactive	
C=CC/C=C\C/C=C\CCCCCCCc1cccc(OC(C)=O)c1C(=O)O	> 800 µg/mL	inactive	
O=C(O)c1c(O)cccc1CC1CCCCCCC1	12.5 µg/mL (≈ 47.6 µM)	inactive	
O=C(O)c1c(O)cccc1CC1CCCCC1	25 µg/mL (≈ 107 µM)	inactive	
O=C(O)c1c(O)cccc1CCc1ccccc1	100 µg/mL (≈ 413 µM)	inactive	
O=C(O)c1c(O)cccc1CC1CCCCCCCCCCC1	0.39 µg/mL (≈ 1.22 µM)	inactive	
O=C(O)c1c(O)cccc1CCc1cc(O)ccc1O	100 µg/mL (≈ 365 µM)	inactive	
O=C(O)c1c(O)cccc1CCc1ccc(O)c(O)c1	100 µg/mL (≈ 365 µM)	inactive	
O=C(O)c1c(O)cccc1CCCCc1ccccc1	25 µg/mL (≈ 92.5 µM)	inactive	
CCCCC(C)Cc1cccc(O)c1C(=O)O (configuration not stated)	50 µg/mL (≈ 212 µM)	inactive	
O=C(O)c1c(O)cccc1CCc1ccc(O)cc1	50 µg/mL (≈ 194 µM)	inactive	
O=C(O)c1c(O)cccc1CCC1CCCCC1	12.5 µg/mL (≈ 50.3 µM)	inactive	
O=C(O)c1c(O)cccc1CCc1cc(O)c(O)cc1O	> 200 µg/mL	inactive	
O=C(O)c1c(O)cccc1CCc1ccc(O)cc1O	> 200 µg/mL	inactive	
O=C(O)c1c(O)cccc1CC1CCCC1	100 µg/mL (≈ 454 µM)	inactive	
CCCCCC(CC)Cc1cccc(O)c1C(=O)O (configuration not stated)	6.25 µg/mL (≈ 23.6 µM)	inactive	
CC(C)CCCC(C)CCCc1cccc(O)c1C(=O)O (configuration not stated)	0.39 µg/mL (≈ 1.33 µM)	inactive	
